# Measurements from ChEMBL document CHEMBL2439973, “Discovery of VU0409106: A negative allosteric modulator of mGlu5 with activity in a mouse model of anxiety” (Bioorg Med Chem Lett, 2013).
# Calls of active or inactive are those of the source. No cut-off for these calls is given here.
# Tests used:
# CHO-K1 [1] = assay: Displacement of [3H]-Spiperone from human recombinant dopamine D4.2 receptor expressed in CHO-K1 cells at 10 uM relative to control; type: cell-based
# [2] = molecular target: D(3) dopamine receptor (Homo sapiens) (UniProt P35462); assay: Displacement of [3H]-Spiperone from human recombinant dopamine D3 receptor expressed in CHO cells at 10 uM relative to control; type: cell-based
# Oryctolagus cuniculus = organism: Oryctolagus cuniculus; assay: Displacement of [3H]-alpha,beta-Methylene-ATP from purinergic P2x receptor in rabbit urinary bladder at 10 uM relative to control
# [3] = molecular target: Alpha-1B adrenergic receptor (Rattus norvegicus) (UniProt P15823); assay: Displacement of [3H]-Prazosin from adrenergic alpha1B receptor in rat liver at 10 uM relative to control
# Rattus norvegicus [4] = organism: Rattus norvegicus; assay: Displacement of [3H]-Kainic acid from kainate receptor in cerebellum-less rat brain homogenate at 10 uM relative to control; type: tissue-based
# Outline: (§1)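 Tested once at 10 μM in a commercial radioligand binding panel of 68 GPCRs, ion channels, kinases and transporters. Activity is given as displacement of each radioligand relative to control.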
# Mus musculus [5] = assay: Anxiolytic activity in ip dosed Harlan CD-1 mouse assessed as inhibition of marble burying behavior; type: functional, organism-based
# Outline: (§2)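 Marble burying in mice with deep bedding; compound given IP at a range of doses with 15 min pretreatment, n = 8 per dose; marbles buried counted, brain samples collected right after testing for exposure; comparison to vehicle by Dunnett's test.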
# Mus musculus [6] = assay: Anxiolytic activity in Harlan CD-1 mouse assessed as inhibition of marble burying behavior at >= 3 mg/kg, ip; type: functional, organism-based; parameters: dose 3 mg/kg; outline: as §2
# [7] = molecular target: Beta-1 adrenergic receptor (Homo sapiens) (UniProt P08588); assay: Displacement of [125I]-Cyanopindolol from human recombinant adrenergic beta1 receptor expressed in CHO-K1 cells at 10 uM relative to control; type: cell-based; outline: as §1
# Rattus norvegicus [8] = organism: Rattus norvegicus; assay: Displacement of [3H]-Flunitrazepam from central-type GABAA receptor flunitrazepam binding site in cerebellum-less rat brain homogenate at 10 uM relative to control; type: tissue-based; outline: as §1
# [9] = molecular target: Muscarinic acetylcholine receptor M3 (Homo sapiens) (UniProt P20309); assay: Displacement of [3H]-N-Methylscopolamine from human recombinant muscarinic M3 receptor expressed in CHO-K1 cells at 10 uM relative to control; type: cell-based; outline: as §1
# [10] = molecular target: Gamma-aminobutyric acid type B receptor subunit 1 (Homo sapiens) (UniProt Q9UBS5); assay: Displacement of [3H]-CGP-54626 from human recombinant GABAB1A receptor expressed in CHO cells at 10 uM relative to control; type: cell-based; outline: as §1
# [11] = molecular target: Adenosine receptor A2a (Homo sapiens) (UniProt P29274); assay: Displacement of [3H]-CGS-21680 from human recombinant adenosine A2A receptor expressed in HEK293 cells at 10 uM relative to control; type: cell-based; outline: as §1
# Rattus norvegicus [12] = organism: Rattus norvegicus; assay: Displacement of [3H]-Muscimol from central-type GABAA receptor muscimol binding site in cerebellum-less rat brain homogenate at 10 uM relative to control; type: tissue-based; outline: as §1
# Rattus norvegicus [13] = organism: Rattus norvegicus; assay: Displacement of [3H]-Batrachotoxin from sodium channel site 2 in rat brain at 10 uM relative to control; type: tissue-based; outline: as §1
# Brain = assay: Tmax in CD-1 mouse brain at 10 mg/kg, ip by LC-MS/MS analysis; type: ADME, organism-based; parameters: dose 10 mg/kg, route intraperitoneal; conditions: in vivo
# Rattus norvegicus [14] = organism: Rattus norvegicus; assay: Displacement of [3H]-Nitrendipine from L-type calcium channel dihydropyridine binding site in rat cerebral cortex at 10 uM relative to control; type: tissue-based; outline: as §1
# [15] = molecular target: Metabotropic glutamate receptor 4 (Rattus norvegicus) (UniProt P31423); assay: Allosteric modulation of rat mGlu4 receptor expressed in HEK293 cells coexpressing G protein-activated inward rectifier potassium channel assessed as effect on glutamate-induced thallium flux at 10 uM; type: cell-based
# Rattus norvegicus [16] = organism: Rattus norvegicus; assay: Displacement of [3H]-Idazoxan from central-type imidazoline I2 receptor in rat cerebral cortex at 10 uM relative to control; type: tissue-based; outline: as §1
# [17] = molecular target: Sodium-dependent dopamine transporter (Homo sapiens) (UniProt Q01959); assay: Displacement of [125I]-RTI-55 from human recombinant DAT expressed in CHO-K1 cells at 10 uM relative to control; type: cell-based; outline: as §1
# Plasma = assay: Tmax in CD-1 mouse plasma at 10 mg/kg, ip by LC-MS/MS analysis; type: ADME, organism-based; parameters: dose 10 mg/kg, route intraperitoneal; conditions: in vivo
# [18] = molecular target: Mu-type opioid receptor (Homo sapiens) (UniProt P35372); assay: Displacement of [3H]-Diprenorphine from human recombinant mu opioid receptor expressed in CHO-K1 cells at 10 uM relative to control; type: cell-based; outline: as §1
# [19] = molecular target: D(1A) dopamine receptor (Homo sapiens) (UniProt P21728); assay: Displacement of [3H]-SCH-23390 from human recombinant dopamine D1 receptor expressed in CHO cells at 10 uM relative to control; type: cell-based
# [20] = molecular target: Kappa-type opioid receptor (Homo sapiens) (UniProt P41145); assay: Displacement of [3H]-Diprenorphine from human recombinant kappa receptor expressed in HEK293 cells at 10 uM relative to control; type: cell-based; outline: as §1
# [21] = Ratio of drug level in brain to plasma in CD-1 mouse at 10 mg/kg, ip by LC-MS/MS analysis; type: ADME, organism-based; parameters: dose 10 mg/kg, route intraperitoneal; conditions: brain and plasma, read-out: BPR
# Mesocricetus auratus = organism: Mesocricetus auratus; assay: Displacement of [3H]-Glyburide from ATP-sensitive potassium channel in hamster pancreatic HIT-T15 beta cells at 10 uM relative to control; outline: as §1
# [22] = molecular target: Metabotropic glutamate receptor 6 (Rattus norvegicus) (UniProt P35349); assay: Allosteric modulation of rat mGlu6 receptor expressed in HEK293 cells coexpressing G protein-activated inward rectifier potassium channel assessed as effect on glutamate-induced thallium flux at 10 uM; type: cell-based
# CHO-K1 [23] = assay: Displacement of [125I]-2-Iodomelatonin from human recombinant MT1 receptor expressed in CHO-K1 cells at 10 uM relative to control; type: cell-based; outline: as §1
# [24] = molecular target: Sigma non-opioid intracellular receptor 1 (Homo sapiens) (UniProt Q99720); assay: Displacement of [3H]-Haloperidol from sigma1 receptor in human Jurkat cells at 10 uM relative to control; type: cell-based; outline: as §1
# [25] = molecular target: Metabotropic glutamate receptor 8 (Rattus norvegicus) (UniProt P70579); assay: Allosteric modulation of rat mGlu8 receptor expressed in HEK293 cells coexpressing G protein-activated inward rectifier potassium channel assessed as effect on glutamate-induced thallium flux at 10 uM; type: cell-based
# [26] = molecular target: 5-hydroxytryptamine receptor 3A (Homo sapiens) (UniProt P46098); assay: Displacement of [3H]-GR-65630 from human recombinant 5-HT3 receptor expressed in HEK293 cells at 10 uM relative to control; type: cell-based; outline: as §1
# [27] = molecular target: Prostaglandin E2 receptor EP4 subtype (Homo sapiens) (UniProt P35408); assay: Displacement of [3H]-PGE2 from human recombinant prostanoid EP4 receptor expressed in rat Chem-1 cells at 10 uM relative to control; type: cell-based
# [28] = molecular target: Sodium-dependent serotonin transporter (Homo sapiens) (UniProt P31645); assay: Displacement of [3H]-Paroxetine from human recombinant SERT expressed in HEK293 cells at 10 uM relative to control; type: cell-based
# [29] = molecular target: 5-hydroxytryptamine receptor 2B (Homo sapiens) (UniProt P41595); assay: Displacement of [3H]-Lysergic acid diethylamide from human recombinant 5-HT2B receptor expressed in CHO-K1 cells at 10 uM relative to control; type: cell-based; outline: as §1
# Rattus norvegicus [30] = organism: Rattus norvegicus; assay: Displacement of [125I]-Triiodothyronine from thyroid hormone receptor in rat liver at 10 uM relative to control; outline: as §1
# Metabotropic glutamate receptor 6 (Rattus norvegicus), sequence (P35349 whole entry): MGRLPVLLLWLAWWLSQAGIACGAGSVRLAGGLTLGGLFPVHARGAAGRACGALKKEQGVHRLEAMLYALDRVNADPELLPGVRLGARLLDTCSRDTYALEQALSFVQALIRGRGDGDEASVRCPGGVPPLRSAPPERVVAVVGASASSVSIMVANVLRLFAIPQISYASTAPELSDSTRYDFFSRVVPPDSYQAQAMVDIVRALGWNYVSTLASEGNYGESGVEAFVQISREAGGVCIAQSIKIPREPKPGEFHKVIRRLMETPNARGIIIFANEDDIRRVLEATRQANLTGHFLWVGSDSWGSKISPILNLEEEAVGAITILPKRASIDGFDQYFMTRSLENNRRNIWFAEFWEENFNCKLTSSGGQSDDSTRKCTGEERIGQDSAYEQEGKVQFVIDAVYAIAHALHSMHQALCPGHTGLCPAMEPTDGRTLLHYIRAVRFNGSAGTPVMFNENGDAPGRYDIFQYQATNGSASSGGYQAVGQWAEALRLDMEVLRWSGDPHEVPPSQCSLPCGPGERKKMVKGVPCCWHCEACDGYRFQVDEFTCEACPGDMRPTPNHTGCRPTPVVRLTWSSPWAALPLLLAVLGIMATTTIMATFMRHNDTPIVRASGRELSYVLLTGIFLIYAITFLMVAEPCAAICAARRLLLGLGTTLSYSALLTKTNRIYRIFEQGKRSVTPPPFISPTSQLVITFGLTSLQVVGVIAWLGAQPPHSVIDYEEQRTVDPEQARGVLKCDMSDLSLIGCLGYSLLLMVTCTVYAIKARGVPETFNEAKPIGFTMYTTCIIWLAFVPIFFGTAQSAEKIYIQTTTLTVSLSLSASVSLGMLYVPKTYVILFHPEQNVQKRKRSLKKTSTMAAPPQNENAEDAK
# Gamma-aminobutyric acid type B receptor subunit 1 (Homo sapiens), sequence (Q9UBS5 whole entry): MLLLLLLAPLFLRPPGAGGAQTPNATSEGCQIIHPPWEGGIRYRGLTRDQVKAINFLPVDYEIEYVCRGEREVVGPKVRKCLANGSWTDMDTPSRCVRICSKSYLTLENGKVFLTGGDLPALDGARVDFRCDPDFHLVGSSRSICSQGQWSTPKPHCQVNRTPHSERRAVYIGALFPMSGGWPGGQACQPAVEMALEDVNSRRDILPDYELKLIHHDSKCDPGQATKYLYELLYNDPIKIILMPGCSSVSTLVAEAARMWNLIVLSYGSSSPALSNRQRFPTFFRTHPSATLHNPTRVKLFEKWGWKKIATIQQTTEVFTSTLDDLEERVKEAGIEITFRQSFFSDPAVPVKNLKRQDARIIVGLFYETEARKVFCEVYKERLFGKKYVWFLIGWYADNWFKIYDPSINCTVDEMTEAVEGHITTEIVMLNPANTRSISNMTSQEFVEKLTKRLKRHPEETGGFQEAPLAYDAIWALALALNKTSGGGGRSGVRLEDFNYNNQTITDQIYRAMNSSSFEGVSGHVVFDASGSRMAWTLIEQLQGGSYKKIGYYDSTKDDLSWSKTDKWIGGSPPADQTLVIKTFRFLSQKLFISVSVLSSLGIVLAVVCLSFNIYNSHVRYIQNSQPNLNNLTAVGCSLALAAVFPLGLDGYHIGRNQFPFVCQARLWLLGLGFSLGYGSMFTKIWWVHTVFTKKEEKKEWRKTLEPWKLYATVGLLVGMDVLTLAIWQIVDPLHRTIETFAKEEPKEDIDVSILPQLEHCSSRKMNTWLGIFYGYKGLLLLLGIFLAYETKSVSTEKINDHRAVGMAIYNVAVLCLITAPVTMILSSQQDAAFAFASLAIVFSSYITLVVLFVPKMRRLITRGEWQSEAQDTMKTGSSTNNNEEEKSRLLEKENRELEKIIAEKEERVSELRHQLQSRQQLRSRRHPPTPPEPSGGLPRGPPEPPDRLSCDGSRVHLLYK
# Prostaglandin E2 receptor EP4 subtype (Homo sapiens), sequence (P35408 whole entry): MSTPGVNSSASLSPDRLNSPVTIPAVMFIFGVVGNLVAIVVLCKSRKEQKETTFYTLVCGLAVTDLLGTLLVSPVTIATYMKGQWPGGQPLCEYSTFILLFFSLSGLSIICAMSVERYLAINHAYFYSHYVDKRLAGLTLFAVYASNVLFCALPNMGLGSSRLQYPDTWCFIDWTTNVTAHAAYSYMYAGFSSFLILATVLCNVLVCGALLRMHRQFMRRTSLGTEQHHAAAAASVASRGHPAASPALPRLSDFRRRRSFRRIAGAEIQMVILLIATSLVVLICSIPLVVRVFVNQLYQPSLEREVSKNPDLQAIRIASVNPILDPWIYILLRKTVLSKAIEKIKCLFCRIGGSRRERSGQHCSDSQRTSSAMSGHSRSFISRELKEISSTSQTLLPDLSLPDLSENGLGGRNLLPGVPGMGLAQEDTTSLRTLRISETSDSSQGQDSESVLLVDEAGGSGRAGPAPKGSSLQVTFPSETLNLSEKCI
# Beta-1 adrenergic receptor (Homo sapiens), sequence (P08588 whole entry, looked up): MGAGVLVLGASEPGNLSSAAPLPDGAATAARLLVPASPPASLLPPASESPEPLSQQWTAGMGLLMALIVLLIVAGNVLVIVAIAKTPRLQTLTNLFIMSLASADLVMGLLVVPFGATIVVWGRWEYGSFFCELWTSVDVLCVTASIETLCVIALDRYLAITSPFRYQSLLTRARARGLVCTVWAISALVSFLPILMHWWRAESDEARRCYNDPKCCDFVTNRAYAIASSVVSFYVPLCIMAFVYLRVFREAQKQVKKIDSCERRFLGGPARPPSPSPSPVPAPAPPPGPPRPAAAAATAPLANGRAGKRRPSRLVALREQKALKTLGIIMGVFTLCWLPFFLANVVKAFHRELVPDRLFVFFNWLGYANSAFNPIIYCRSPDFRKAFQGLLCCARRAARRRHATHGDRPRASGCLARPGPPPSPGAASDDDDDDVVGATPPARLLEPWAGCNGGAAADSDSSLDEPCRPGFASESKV
# 5-hydroxytryptamine receptor 3A (Homo sapiens), sequence (P46098 whole entry): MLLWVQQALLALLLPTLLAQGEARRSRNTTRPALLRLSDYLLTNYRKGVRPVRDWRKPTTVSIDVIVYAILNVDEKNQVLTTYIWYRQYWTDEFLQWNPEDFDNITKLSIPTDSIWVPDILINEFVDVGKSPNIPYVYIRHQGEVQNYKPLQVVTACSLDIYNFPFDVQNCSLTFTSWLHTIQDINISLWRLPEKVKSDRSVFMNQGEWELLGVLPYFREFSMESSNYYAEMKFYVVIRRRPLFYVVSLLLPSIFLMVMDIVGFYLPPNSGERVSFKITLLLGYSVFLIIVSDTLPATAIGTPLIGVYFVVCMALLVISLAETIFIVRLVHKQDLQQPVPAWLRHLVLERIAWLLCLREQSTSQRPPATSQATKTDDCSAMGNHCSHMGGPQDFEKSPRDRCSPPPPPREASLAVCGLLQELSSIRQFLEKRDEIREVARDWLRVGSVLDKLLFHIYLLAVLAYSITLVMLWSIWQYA
# D(1A) dopamine receptor (Homo sapiens), sequence (P21728 whole entry): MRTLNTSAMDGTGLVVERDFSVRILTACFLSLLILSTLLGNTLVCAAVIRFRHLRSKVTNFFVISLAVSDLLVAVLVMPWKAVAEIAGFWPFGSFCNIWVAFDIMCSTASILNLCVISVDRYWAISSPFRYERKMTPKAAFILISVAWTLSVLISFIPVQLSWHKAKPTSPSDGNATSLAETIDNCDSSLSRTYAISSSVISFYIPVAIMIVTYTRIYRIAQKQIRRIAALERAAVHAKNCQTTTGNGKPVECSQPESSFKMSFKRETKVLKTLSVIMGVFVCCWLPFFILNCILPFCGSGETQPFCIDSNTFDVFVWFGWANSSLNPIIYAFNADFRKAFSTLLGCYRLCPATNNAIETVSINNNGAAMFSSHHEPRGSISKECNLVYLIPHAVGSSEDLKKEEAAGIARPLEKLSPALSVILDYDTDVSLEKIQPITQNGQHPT
# Adenosine receptor A2a (Homo sapiens), sequence (P29274 whole entry): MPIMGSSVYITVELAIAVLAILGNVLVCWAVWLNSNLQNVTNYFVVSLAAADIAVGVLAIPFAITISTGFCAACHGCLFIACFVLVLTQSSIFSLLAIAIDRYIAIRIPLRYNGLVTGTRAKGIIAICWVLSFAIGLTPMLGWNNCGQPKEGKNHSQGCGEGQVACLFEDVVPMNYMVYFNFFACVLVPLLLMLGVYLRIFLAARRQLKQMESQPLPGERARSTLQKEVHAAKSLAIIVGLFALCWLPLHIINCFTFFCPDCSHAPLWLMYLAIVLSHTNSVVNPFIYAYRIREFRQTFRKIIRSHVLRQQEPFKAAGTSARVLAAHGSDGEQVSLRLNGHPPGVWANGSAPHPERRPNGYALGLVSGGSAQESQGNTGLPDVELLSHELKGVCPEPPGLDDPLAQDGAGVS
# Kappa-type opioid receptor (Homo sapiens), sequence (P41145 whole entry): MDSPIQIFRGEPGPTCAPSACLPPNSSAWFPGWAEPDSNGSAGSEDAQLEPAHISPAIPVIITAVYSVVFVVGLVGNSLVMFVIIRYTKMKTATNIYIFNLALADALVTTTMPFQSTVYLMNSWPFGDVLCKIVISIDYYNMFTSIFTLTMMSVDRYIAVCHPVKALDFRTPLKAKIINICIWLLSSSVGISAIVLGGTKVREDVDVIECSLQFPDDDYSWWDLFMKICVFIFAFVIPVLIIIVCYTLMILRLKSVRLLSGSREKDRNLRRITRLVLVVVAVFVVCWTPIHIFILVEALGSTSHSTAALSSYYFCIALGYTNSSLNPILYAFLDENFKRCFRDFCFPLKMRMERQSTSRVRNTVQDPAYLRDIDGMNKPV
# D(3) dopamine receptor (Homo sapiens), sequence (P35462 whole entry): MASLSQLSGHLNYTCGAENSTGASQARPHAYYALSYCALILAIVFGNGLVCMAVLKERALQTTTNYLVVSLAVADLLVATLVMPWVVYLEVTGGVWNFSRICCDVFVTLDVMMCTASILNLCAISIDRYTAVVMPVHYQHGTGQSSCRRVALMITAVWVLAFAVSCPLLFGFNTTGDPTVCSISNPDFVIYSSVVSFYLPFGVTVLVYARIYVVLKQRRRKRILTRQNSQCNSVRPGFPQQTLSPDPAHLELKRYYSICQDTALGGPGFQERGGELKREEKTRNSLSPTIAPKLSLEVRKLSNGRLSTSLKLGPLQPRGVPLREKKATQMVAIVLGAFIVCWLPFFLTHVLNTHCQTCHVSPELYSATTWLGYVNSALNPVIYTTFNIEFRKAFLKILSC
smiles,measurement,setting,value
Cc1csc(NC(=O)c2cc(F)cc(Oc3cncnc3)c2)n1,inhibition,CHO-K1 [1],> 35%
same,inhibition,[2],> 35%
same,inhibition,Oryctolagus cuniculus,> 35%
same,inhibition,[3],> 35%
same,inhibition,Rattus norvegicus [4],> 35%
same,inhibition,Mus musculus [5],Dose-dependent effect
same,inhibition,Mus musculus [6],Active
same,inhibition,[7],> 35%
same,inhibition,Rattus norvegicus [8],> 35%
same,inhibition,[9],> 35%
same,inhibition,[10],> 35%
same,inhibition,[11],> 35%
same,inhibition,Rattus norvegicus [12],> 35%
same,inhibition,Rattus norvegicus [13],> 35%
same,Tmax,Brain,15 min
same,inhibition,Rattus norvegicus [14],> 35%
same,Activity,[15],inactive
same,inhibition,Rattus norvegicus [16],> 35%
same,inhibition,[17],> 35%
same,Tmax,Plasma,15 min
same,inhibition,[18],> 35%
same,inhibition,[19],> 35%
same,inhibition,[20],> 35%
same,Kp,[21],0.99
same,inhibition,Mesocricetus auratus,> 35%
same,Activity,[22],inactive
same,inhibition,CHO-K1 [23],> 35%
same,inhibition,[24],> 35%
same,Activity,[25],inactive
same,inhibition,[26],> 35%
same,inhibition,[27],> 35%
same,inhibition,[28],> 35%
same,inhibition,[29],> 35%
same,inhibition,Rattus norvegicus [30],> 35%
